KCNK3 inh – human KCNK3 channel inhibitors, primary screen, CHO cells, FluxOR thallium flux, B-score; FluxOR fluorescence; hits give low values; B-score at 10 µM; 0.84% of 340,000 active; AID 602410, 2012;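 active means B-score under library mean minus 4 SD, starting fluorescence ratio at most library mean plus 5 SD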;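 further: more negative B-score means stronger inhibition of thallium flux through KCNK3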
Target sequence (O14649 whole entry, looked up): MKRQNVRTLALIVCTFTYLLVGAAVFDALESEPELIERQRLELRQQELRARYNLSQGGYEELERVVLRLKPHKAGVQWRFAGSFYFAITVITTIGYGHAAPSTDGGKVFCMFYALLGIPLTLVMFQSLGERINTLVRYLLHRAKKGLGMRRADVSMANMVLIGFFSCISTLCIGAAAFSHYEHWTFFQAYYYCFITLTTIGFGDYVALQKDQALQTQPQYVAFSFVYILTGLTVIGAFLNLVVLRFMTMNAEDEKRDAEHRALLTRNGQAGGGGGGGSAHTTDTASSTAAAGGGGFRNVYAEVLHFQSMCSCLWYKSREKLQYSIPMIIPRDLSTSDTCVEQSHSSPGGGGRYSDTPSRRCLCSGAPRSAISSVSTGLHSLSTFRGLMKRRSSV
KCNK9 block – KCNK9 potassium channel inhibitors, primary screen, HEK293 cells, thallium flux; Potassium channel subfamily K member 9 (Homo sapiens), Q9NPC2; 1.2% of 310,000 active; B-score at 10 µM; FluxOR thallium flux fluorescence; hits give low values;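 active means ratio B-score over 3 SD below the library mean, with starting fluorescence within 5 SD of its mean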;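 further: negative B-score means less thallium flux so channel inhibition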
Kir21 inh – inhibitors of mouse Kir2.1 inward-rectifier potassium channel; Inward rectifier potassium channel 2 (Mus musculus), P35561; HEK293-Kir2.1, FluxOR thallium flux fluorescence; hits give low values; B-score at 10 µM; 0.85% of 310,000 active;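 active means fluorescence ratio B-score at or below minus 3 SD of library scores, with starting-brightness B-score within 2 SD, cut at about -4.2 in these data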;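 further: channel flux triggered by added potassium and thallium sulfate stimulus; B-score of peak minus minimum fluorescence over baseline after thallium stimulus; more negative B-score means stronger Kir2.1 block with less thallium influx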
KCNQ1 block – inhibitors of human KCNQ1 channel, primary screen, cell-based, thallium flux, high-throughput. AID 2642, 2010. CHO-K1 KCNQ1, FluxOR thallium flux fluorescence; hits give high values. 1.3% of 310,000 active. B-score at 10 µM. Potassium voltage-gated channel subfamily KQT member 1 (Homo sapiens), P51787;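 active means compounds whose thallium flux B-score, printed positive for inhibition, exceeds three library SD while starting fluorescence stays within three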;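 further: channel opened by potassium depolarization with thallium stimulus after 20 min compound exposure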
KCNQ1 pot – potentiators or activators of KCNQ1 channel, primary screen, cell-based, thallium flux, high-throughput | B-score at 10 µM | CHO-K1 KCNQ1, thallium flux FluxOR fluorescence; hits give high values | 0.35% of 310,000 active | Potassium voltage-gated channel subfamily KQT member 1 (Homo sapiens), P51787;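 active means fluorescence ratio B-score, a plate-corrected score, at least three library SD, with initial intensity B-score within 5 SD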
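Test system: CHO-K1 cells stably expressing KCNQ1 / Medium: assay buffer / Also added: depolarizing K+/Tl+ stimulus, K2SO4 and Tl2SO4 each 12.5 mM in 5x stock / Incubation: 90 min dye loading and 20 min compound exposure, both at room temperature / Signal: thallium influx via FluxOR fluorescence, kinetic imaging / Evaluation: B score of baseline-normalized fluorescence ratio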
hERG protect – hERG rescue from dofetilide block, primary screen, cell-based, CHO-hERG, FluxOR thallium flux, dofetilide IC70; Voltage-gated inwardly rectifying potassium channel KCNH2 (Homo sapiens), Q12809; activation (rescue from dofetilide block), less the hit threshold, % at 10 µM; dofetilide IC70 present; AID 1511, 2009; 0.51% of 310,000 active;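 active means activation above the mean of controls blocked by dofetilide plus 5 SD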;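 further: thallium influx through hERG after potassium depolarization seen as dye fluorescence rise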
The depositor's hits bear a star. This is a sample that favours compounds with a hit; in the whole collection about 3.8% have one here.

How did CC(=O)c1ccc(NC(=O)c2ccc3nc(-c4ccco4)c(-c4ccco4)nc3c2)cc1 do in these assays?
KCNK3 inh: -11*; KCNK9 block: inactive; Kir21 inh: -0.28; KCNQ1 block: inactive; KCNQ1 pot: inactive; hERG protect: -7

How did CSc1ccccc1NC(=S)N/N=C/c1cccn1Cc1cccc(C)c1 do in these assays?
KCNK3 inh: inactive; KCNK9 block: -6.6*; Kir21 inh: 2.6; KCNQ1 block: inactive; KCNQ1 pot: inactive; hERG protect: -18

Results for COCCCNC(=S)N1CCN(C(c2ccccc2)c2ccccc2)CC1 ?
KCNK3 inh: inactive; KCNK9 block: inactive; Kir21 inh: -0.35; KCNQ1 block: inactive; KCNQ1 pot: inactive; hERG protect: -9

Results for CCN(c1ccc(NC(=O)c2ccc(Cl)nc2)cc1)C(C)C ?
KCNK3 inh: inactive; KCNK9 block: inactive; Kir21 inh: 1.1; KCNQ1 block: inactive; KCNQ1 pot: inactive; hERG protect: 5.9*

What do the screens show for `COc1ccc(NC(=O)NCC(C)CSc2ccc(C)cc2)c(OC)c1` (stereo not drawn)?
KCNK3 inh: inactive; KCNK9 block: inactive; Kir21 inh: -0.23; KCNQ1 block: inactive; KCNQ1 pot: inactive; hERG protect: -7

How did Cc1ccc(NC(=S)N/N=C/c2c(Cl)cccc2Cl)c(C)c1 do in these assays?
KCNK3 inh: inactive; KCNK9 block: inactive; Kir21 inh: -0.58; KCNQ1 block: inactive; KCNQ1 pot: inactive; hERG protect: 7.7*

How did CC(=O)/C=C1/C(=O)Nc2ccccc21 do in these assays?
KCNK3 inh: inactive; KCNK9 block: inactive; Kir21 inh: -5.2*; KCNQ1 block: inactive; KCNQ1 pot: inactive; hERG protect: -3

How did OCCN(CCO)CC(O)COCCC12CC3CC(CC(C3)C1)C2 (stereo not drawn) do in these assays?
KCNK3 inh: inactive; KCNK9 block: inactive; Kir21 inh: 0.06; KCNQ1 block: 8*; KCNQ1 pot: inactive; hERG protect: -16

Results for O=C(CN1C(=O)NC2(CCCC2)C1=O)N1CCN(c2ccc(C(F)(F)F)cc2[N+](=O)[O-])CC1 ?
KCNK3 inh: inactive

Results for O=C(CNC(=O)c1ccc(F)cc1)NCc1ccc(Cl)cc1 ?
KCNK3 inh: inactive; KCNK9 block: inactive; Kir21 inh: -1; KCNQ1 block: inactive; KCNQ1 pot: inactive; hERG protect: -3

How did Cc1ccc(NC(=O)CNC(=O)C2CCCCC2)nc1 do in these assays?
KCNK3 inh: inactive; KCNK9 block: inactive; Kir21 inh: -0.03; KCNQ1 block: inactive; KCNQ1 pot: inactive; hERG protect: -12

What do the screens show for `COc1ccc(-c2[nH]c3ccccc3c2SCCNC(=O)c2cc3ccccc3oc2=O)cc1`?
KCNK3 inh: inactive; KCNK9 block: inactive; Kir21 inh: 0.67; KCNQ1 block: 8*; KCNQ1 pot: inactive; hERG protect: -16

What do the screens show for `CCn1c(-c2cc(-c3ccc(OC(C)C)cc3)nc3ccccc23)n[nH]c1=S`?
KCNK3 inh: inactive; KCNK9 block: inactive; Kir21 inh: -0.01; KCNQ1 block: 6*; KCNQ1 pot: inactive; hERG protect: -20

Results for COCCCN(CCC#N)C(=O)c1c(-c2c(Cl)cccc2Cl)noc1C ?
KCNK3 inh: inactive; KCNK9 block: inactive; Kir21 inh: 0.25; KCNQ1 block: inactive; KCNQ1 pot: inactive; hERG protect: -7

How did NC(=S)N=Nc1c(O)n(Cc2ccc(Br)cc2)c2ccccc12 do in these assays?
KCNK3 inh: inactive; KCNK9 block: inactive; Kir21 inh: -1.9; KCNQ1 block: inactive; KCNQ1 pot: inactive; hERG protect: 15*

What do the screens show for `NC(=O)CCS(=O)(=O)c1ccc(Cl)cc1`?
KCNK3 inh: inactive; KCNK9 block: inactive; Kir21 inh: 3.4; KCNQ1 block: inactive; KCNQ1 pot: inactive; hERG protect: 6.4*

Results for COc1ccc(CNCC(O)(c2ccc(F)cc2)c2ccc(F)cc2)cc1 ?
KCNK3 inh: inactive; KCNK9 block: inactive; Kir21 inh: -8.3*; KCNQ1 block: inactive; KCNQ1 pot: inactive; hERG protect: -12

Results for CC(=O)Nc1ccc(N=Cc2nc(-c3ccc(C)cc3)oc2O)cc1 ?
KCNK3 inh: inactive; KCNK9 block: -6.8*; Kir21 inh: -0.19; KCNQ1 block: inactive; KCNQ1 pot: inactive; hERG protect: -10

What do the screens show for `O=C(Cn1c(-c2ccccc2Cl)nc2ccccc21)Nc1cccc(Cl)c1`?
KCNK3 inh: inactive; KCNK9 block: -7.5*; Kir21 inh: -0.82; KCNQ1 block: inactive; KCNQ1 pot: inactive; hERG protect: -8

How did Cc1ccc(-c2nc(Nc3ccc(O)cc3)c3ccccc3n2)cc1 do in these assays?
KCNK3 inh: inactive; KCNK9 block: inactive; Kir21 inh: 2.1; KCNQ1 block: inactive; KCNQ1 pot: inactive; hERG protect: -7

What do the screens show for `COc1ccc(-c2sc(Nc3ccccc3)n[n+]2-c2ccc(F)cc2)cc1Br`?
KCNK3 inh: inactive; KCNK9 block: inactive; Kir21 inh: -1; KCNQ1 block: inactive; KCNQ1 pot: inactive; hERG protect: -30

How did O=C(NC1CC1)C1CCC(=O)N1C1CCCC1 (stereo not drawn) do in these assays?
KCNK3 inh: inactive; KCNK9 block: inactive; Kir21 inh: -1.1; KCNQ1 block: inactive; KCNQ1 pot: inactive; hERG protect: 5.2*

How did COc1ccc(S(=O)(=O)N(C)C[C@@H]2Oc3c(NS(C)(=O)=O)cccc3C(=O)N([C@@H](C)CO)C[C@H]2C)cc1 do in these assays?
KCNK3 inh: inactive

How did COc1cccc(CN(C)C(=O)c2ccc(OCC(=O)Nc3cccc(C(F)(F)F)c3)c(OC)c2)c1 do in these assays?
KCNK3 inh: inactive; KCNK9 block: inactive; Kir21 inh: -0.03; KCNQ1 block: 9*; KCNQ1 pot: inactive; hERG protect: -20

Results for COc1ccc(Cl)cc1C(=O)NNC(=S)NC(=O)c1cc(-c2ccccc2)nc2ccccc12 ?
KCNK3 inh: inactive; KCNK9 block: inactive; Kir21 inh: -0.32; KCNQ1 block: inactive; KCNQ1 pot: 8*; hERG protect: -5

Assay outcomes: PubChem, Johns Hopkins Ion Channel Center
